# Laboratory results from ChEMBL document CHEMBL4190313, “In vitro targeting of colon cancer cells using spiropyrazoline oxindoles” (Eur J Med Chem, 2017).
# Calls of active or inactive are those of the source. The rule behind the calls is not given here.
# Key:
# [1] = system: HCT-116; assay: Antiproliferative activity against human HCT116 p53+/+ cells after 72 hrs by MTS assay; type: functional, cell-based; details: HCT-116, 72 h
# How it was run: (§1)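 Cells allowed to adhere 24 h (1x10⁴/well), then exposed to 0.5-50 μM compound from DMSO stocks (final DMSO ≤0.8% v/v) for 72 h. Viability by MTS bio-reduction to formazan, absorbance 490 nm. IC50 from log(inhibitor) vs response (variable slope) fit, at least three independent experiments; table values mean ± SD of three experiments in duplicate.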
# [2] = system: HCT-116; assay: Cell cycle arrest in human HCT116 p53+/+ cells assessed as accumulation at G2/M phase at IC50 after 24 hrs by propidium iodide staining-based flow cytometric analysis (reference value: 29.07%); type: functional
# [3] = system: HCT-116; assay: Cell cycle arrest in human HCT116 p53+/+ cells assessed as accumulation at S phase at IC50 after 48 hrs by propidium iodide staining-based flow cytometric analysis (reference value: 22.67%); type: functional
# [4] = system: HCT-116; assay: Cytotoxicity against human HCT116 p53+/+ cells at IC50 after 72 hrs by LDH release assay; type: functional, cell-based
# How it was run: (§2)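 HCT-116 p53+/+ cells treated at IC50 or 2xIC50, or DMSO, for 72 h. Supernatant mixed with LDH assay substrate 10-30 min at room temperature in the dark; absorbance 490 nm, 620 nm reference. LDH release normalized to DMSO control; mean ± SEM of three independent experiments.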
# [5] = system: HCT-116; assay: Cytotoxicity against human HCT116 p53+/+ cells at 2 times IC50 after 72 hrs by LDH release assay relative to control; type: functional; how it was run: as §2
# [6] = system: HCT-116; assay: Induction of apoptosis in human HCT116 p53+/+ cells assessed as increase in early apoptotic cells at 2 times IC50 after 72 hrs by Annexin V-FITC/7-AAD staining-based flow cytometric analysis; type: functional, cell-based
# How it was run: (§3)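 HCT-116 p53+/+ cells (5x10⁴/well) exposed at IC50 or 2xIC50, or DMSO, for 72 h. Medium and Accutase-detached cells pooled, resuspended in PBS/2% FBS, stained with Annexin V/7-AAD reagent 20 min at room temperature in the dark. Flow cytometry, at least 5000 events per sample; mean ± SD of three independent experiments.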
# [7] = system: CCD-18Co; assay: Cytotoxicity against human CCD-18Co cells at IC50 after 72 hrs by MTS assay; type: cell-based
# [8] = target: T1, Tumour suppressor p53/oncoprotein Mdm2 (Homo sapiens) (UniProt P04637+Q00987); assay: Inhibition of MDM2/p53 interaction in human HCT116 cells assessed as upregulation of p53 protein expression at IC50 after 72 hrs by Western blot analysis; type: cell-based
# [9] = system: HCT-116; assay: Antiproliferative activity against human HCT116 p53-/- cells after 72 hrs by MTS assay; type: functional, cell-based; details: HCT-116, 72 h; how it was run: as §1
# [10] = system: CCD-18Co; assay: Cytotoxicity against human CCD-18Co cells at IC80 after 72 hrs by MTS assay relative to control; type: cell-based
# [11] = system: HCT-116; assay: Cell cycle arrest in human HCT116 p53+/+ cells assessed as accumulation at G0/G1 phase at IC50 after 24 hrs by propidium iodide staining-based flow cytometric analysis (reference value: 33.49%); type: functional
# [12] = target: T1, Tumour suppressor p53/oncoprotein Mdm2 (Homo sapiens); assay: Inhibition of MDM2-V2/V1-p53 (unknown origin) interaction expressed in human HCT116 p53-/- cells at 20 uM after 20 hrs by biomolecular fluorescence complementation-based flow cytometric analysis; type: cell-based
# How it was run: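 HCT-116 p53-/- cells cotransfected with 1 µg each of V1-p53 and MDM2-V2 Venus BiFC plasmids by lipofection. Medium replaced 4-6 h later and compound added at 5, 10 or 20 μM, or DMSO, for a further 20 h. Cells detached with accutase; Venus fluorescence by flow cytometry, normalized to DMSO (100%). Mean ± SD of three independent experiments.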
# [13] = target: T1, Tumour suppressor p53/oncoprotein Mdm2 (Homo sapiens); assay: Inhibition of MDM2/p53 interaction in human HCT116 cells assessed as downregulation of MDM2 protein expression at IC50 after 72 hrs by Western blot analysis; type: cell-based
# [14] = system: HCT-116; assay: Cell cycle arrest in human HCT116 p53+/+ cells assessed as accumulation at G0/G1 phase at IC50 after 48 hrs by propidium iodide staining-based flow cytometric analysis (reference value: 50.48%); type: functional
# [15] = system: HCT-116; assay: Cell cycle arrest in human HCT116 p53+/+ cells assessed as accumulation at S phase at IC50 after 24 hrs by propidium iodide staining-based flow cytometric analysis (reference value: 37.44%); type: functional
# [16] = system: HCT-116; assay: Induction of apoptosis in human HCT116 p53+/+ cells assessed as early apoptotic cells at IC50 after 72 hrs by Annexin V-FITC/7-AAD staining-based flow cytometric analysis relative to control; type: functional; how it was run: as §3
# [17] = system: HCT-116; assay: Cell cycle arrest in human HCT116 p53+/+ cells assessed as accumulation at G2/M phase at IC50 after 48 hrs by propidium iodide staining-based flow cytometric analysis (reference value: 26.85%); type: functional
# [18] = target: E3 ubiquitin-protein ligase Mdm2 (Homo sapiens) (UniProt Q00987); assay: Inhibition of FAM-tagged p53-based fluorescent probe binding to human His-tagged MDM2 (1 to 118 residues) up to 400 uM after 30 mins by fluorescence polarization assay
# How it was run: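 Recombinant human His-tagged MDM2 (residues 1-118), final 10 nM, preincubated with 5-FAM-labelled p53-based peptidomimetic probe, final 1 nM (Kd 1.4 ± 0.3 nM). Buffer: 100 mM potassium phosphate pH 7.5, 100 μg/ml bovine γ-globulin, 0.02% sodium azide, 0.01% Triton X-100, final 4% DMSO. Incubated 30 min at room temperature with shaking; polarization read at ex 485/em 530 nm. Inhibition calculated against protein+probe and free-probe controls.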
# [19] = system: HCT-116; assay: Synergistic cytotoxicity against human HCT116 p53+/+ cells at IC10 to IC20 after 72 hrs in presence of 5-FU by MTS assay; type: functional, cell-based
# [20] = system: HCT-116; assay: Synergistic cytotoxicity against human HCT116 p53+/+ cells at IC50 after 72 hrs in presence of 5-FU by MTS assay; type: functional, cell-based
# T1 sequence (P04637 whole entry, looked up): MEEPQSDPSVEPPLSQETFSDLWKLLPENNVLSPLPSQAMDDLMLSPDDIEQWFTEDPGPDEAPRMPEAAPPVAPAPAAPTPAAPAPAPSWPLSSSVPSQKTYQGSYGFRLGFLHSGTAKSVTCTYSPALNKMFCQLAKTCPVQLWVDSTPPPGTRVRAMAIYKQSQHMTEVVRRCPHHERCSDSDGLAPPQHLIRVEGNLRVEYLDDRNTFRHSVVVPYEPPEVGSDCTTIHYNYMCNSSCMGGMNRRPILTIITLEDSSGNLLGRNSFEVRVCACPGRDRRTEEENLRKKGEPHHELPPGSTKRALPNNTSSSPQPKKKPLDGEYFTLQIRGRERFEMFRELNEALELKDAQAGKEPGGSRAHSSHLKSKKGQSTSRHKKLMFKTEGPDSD
# T1 sequence (Q00987 whole entry, looked up): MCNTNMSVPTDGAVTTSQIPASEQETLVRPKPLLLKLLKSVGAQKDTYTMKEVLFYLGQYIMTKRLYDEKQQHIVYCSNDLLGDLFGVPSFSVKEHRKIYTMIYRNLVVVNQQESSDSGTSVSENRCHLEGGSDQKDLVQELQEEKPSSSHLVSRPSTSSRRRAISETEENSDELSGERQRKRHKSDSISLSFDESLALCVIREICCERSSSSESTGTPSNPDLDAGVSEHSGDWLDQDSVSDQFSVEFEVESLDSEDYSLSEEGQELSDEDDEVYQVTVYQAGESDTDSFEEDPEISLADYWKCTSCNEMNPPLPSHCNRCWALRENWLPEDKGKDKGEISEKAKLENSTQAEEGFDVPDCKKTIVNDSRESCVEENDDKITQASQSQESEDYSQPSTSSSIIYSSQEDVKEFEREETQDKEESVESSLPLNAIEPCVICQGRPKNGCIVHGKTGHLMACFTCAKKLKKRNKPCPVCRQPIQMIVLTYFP
# E3 ubiquitin-protein ligase Mdm2 (Homo sapiens), sequence (Q00987 whole entry, looked up, the tested form may be a part): as the sequence (Q00987 whole entry, looked up) above
structure (smiles),measurement,setting,value
CC(C)(C)C1=NN(c2ccccc2)[C@]2(C(=O)Nc3cc(Cl)ccc32)[C@H]1c1cccc(Cl)c1,IC50,[1],18.4 µM
O=C1Nc2cc(Cl)ccc2[C@@]12ON=C(c1ccccc1)[C@@H]2c1ccccc1,IC50,[1],39.8 µM
CC(C)(C)C1=NN(c2ccccc2Cl)[C@]2(C(=O)Nc3ccc(Cl)cc32)[C@H]1c1ccccc1,IC50,[1],> 20 µM
COc1ccc(C2=NN(c3ccccc3)[C@]3(C(=O)Nc4c(Cl)cccc43)[C@H]2c2ccccc2)cc1,IC50,[1],15.6 µM
CC(C)(C)C1=NN(c2ccccc2)[C@]2(C(=O)Nc3ccccc32)[C@H]1c1ccccc1,IC50,[1],> 20 µM
COc1ccc(C2=NN(c3ccccc3)[C@]3(C(=O)Nc4cc(Cl)ccc43)[C@H]2c2cccc(Cl)c2)cc1,Activity,[2],11.33%
same,Activity,[3],20.35%
same,Activity,[4],inactive
same,fold change (FC),[5],1.5
same,Activity,[6],Active
same,Activity,[7],Non-Toxic
same,inhibition,[8],Active
same,IC50,[9],11.6 µM
same,IC50,[1],10.9 µM
same,Activity,[10],20%
same,Activity,[11],50.22%
same,inhibition,[12],Active
same,inhibition,[13],Active
same,Activity,[14],54.78%
same,Activity,[15],38.45%
same,Activity,[16],10%
same,Activity,[17],24.87%
CC(C)(C)C1=NN(c2ccccc2)[C@]2(C(=O)Nc3ccc(Cl)cc32)[C@H]1c1ccccc1,IC50,[1],17 µM
COc1ccc(C2=NN(c3ccccc3)[C@]3(C(=O)Nc4ccccc43)[C@H]2c2ccccc2)cc1,IC50,[1],11.7 µM
O=C1Nc2ccccc2[C@]12[C@@H](c1ccccc1)C(c1ccccc1)=NN2c1ccccc1,IC50,[1],> 20 µM
O=C1Nc2ccc(Cl)cc2[C@]12[C@@H](c1ccccc1)C(c1ccccc1)=NN2c1ccccc1,IC50,[1],11 µM
COc1ccc(C2=NO[C@]3(C(=O)Nc4cc(Br)ccc43)[C@H]2c2ccccc2)cc1,IC50,[1],33.4 µM
O=C1Nc2cc(Cl)c(F)cc2[C@]12[C@@H](c1ccccc1)C(c1ccccc1)=NN2c1ccccc1,IC50,[1],12.4 µM
CC(C)(C)C1=NN(c2ccccc2)[C@]2(C(=O)Nc3c(Cl)cccc32)[C@H]1c1ccccc1,IC50,[1],13.3 µM
CC(C)(C)C1=NN(c2ccccc2Cl)[C@]2(C(=O)Nc3c(Cl)cccc32)[C@H]1c1ccccc1,IC50,[1],17.3 µM
CC(C)(C)C1=NN(c2ccccc2Cl)[C@]2(C(=O)Nc3ccccc32)[C@H]1c1ccccc1,IC50,[1],> 20 µM
CC(C)(C)C1=NN(c2ccccc2)[C@]2(C(=O)Nc3cc(Br)ccc32)[C@H]1c1ccccc1,IC50,[1],> 20 µM
CC(C)(C)C1=NN(c2ccccc2)[C@]2(C(=O)Nc3cc(Cl)ccc32)[C@H]1c1ccccc1,IC50,[1],> 20 µM
O=C1Nc2cc(Br)ccc2[C@@]12ON=C(c1ccccc1)[C@@H]2c1ccccc1,IC50,[1],35 µM
CC(C)(C)C1=NN(c2ccccc2)[C@]2(C(=O)Nc3ccc(Br)cc32)[C@H]1c1ccccc1,IC50,[1],> 20 µM
O=C1Nc2c(Cl)cccc2[C@]12[C@@H](c1ccccc1)C(c1ccccc1)=NN2c1ccccc1Cl,IC50,[1],> 20 µM
O=C1Nc2cc(Cl)ccc2[C@]12[C@@H](c1ccccc1)C(c1ccccc1)=NN2c1ccccc1,IC50,[1],16.7 µM
O=C1Nc2c(Cl)cccc2[C@]12[C@@H](c1ccccc1)C(c1ccccc1)=NN2c1ccccc1,IC50,[1],16.6 µM
O=C1Nc2ccc(Br)cc2[C@]12[C@@H](c1ccccc1)C(c1ccccc1)=NN2c1ccccc1,Activity,[2],19.55%
same,Activity,[3],15.38%
same,Activity,[4],inactive
same,fold change (FC),[5],1.5
same,Activity,[7],Non-Toxic
same,inhibition,[8],Active
same,inhibition,[18],inactive
same,Activity,[19],Active
same,IC50,[9],14.2 µM
same,IC50,[1],13.1 µM
same,Activity,[10],20%
same,Activity,[11],41.85%
same,inhibition,[12],Active
same,inhibition,[13],Active
same,Activity,[14],62%
same,Activity,[20],inactive
same,Activity,[15],38.59%
same,Activity,[16],10%
same,Activity,[17],15.17%
O=C1Nc2cc(Br)ccc2[C@]12[C@@H](c1ccccc1)C(c1ccccc1)=NN2c1ccccc1,IC50,[1],15.9 µM
COc1ccc(C2=NN(c3ccccc3)[C@]3(C(=O)Nc4ccc(Cl)cc43)[C@H]2c2ccccc2)cc1,IC50,[1],10.6 µM
COc1ccc(C2=NN(c3ccccc3)[C@]3(C(=O)Nc4cc(Br)ccc43)[C@H]2c2ccccc2)cc1,IC50,[1],12.8 µM
